Here are results for twelve compounds from ChEMBL document CHEMBL4725237, “Synthesis and biological evaluation of triazolyl-substituted benzyloxyacetohydroxamic acids as LpxC inhibitors” (Bioorg Med Chem, 2020).

pIC50: −log10 of the molar value. In brackets after ≈: the same amount, converted by molar mass.

Assay [1] in a line: Inhibition of LpxC C63A mutant in Escherichia coli […] preincubated for 30 mins followed by incubation for 10 mins by spectrophotometric analysis.
The subject of assay [2] is Escherichia coli. Description: Antibacterial activity against Escherichia coli BL21 (DE3) assessed as zone of growth inhibition at 10 mmol incubated for overnight by disc diffusion method. The following applies: dose 10 mM; time 12 hrs. It is filed as functional. Summed up:
(§1)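 Overnight LB cultures (37 °C, 200 rpm), 150 µL spread on LB agar. 15 µL of compound (10 mM stock in DMSO) was applied to 6 mm filter paper disks, with DMSO as negative and CHIR-090 as positive control. Plates were incubated overnight at 37 °C and the diameter of the growth-inhibition zone was measured. At least three runs on separate days.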
(In general: In agar diffusion tests the substance spreads into inoculated agar from a disc or well.)

The test system of assay [3] is Escherichia coli. The assay can be described thus: Antibacterial activity against Escherichia coli D22 assessed as zone of growth inhibition at 10 mmol incubated for overnight by disc diffusion method. It counts as functional. The following applies: dose 10 mM; time 12 hrs. A digest of the protocol: as §1
Assay [4] deals with Escherichia coli. Description: Antibacterial activity against Escherichia coli BL21 (DE3) assessed as prevention of visible growth incubated for 20 hrs by two-fold serial microbroth dilution method. It counts as functional. A digest of the protocol:
(§2)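 Broth microdilution in LB with 5% DMSO. Overnight cultures (LB, 37 °C, 200 rpm) were diluted 1:100 and added to a twofold compound dilution series in DMSO, giving 5·10^6 cfu·mL⁻¹ and final compound 64 to 0.25 µg·mL⁻¹. Plates were incubated 20 h at 37 °C. MIC was taken as the lowest concentration with no visible growth. At least three runs on separate days.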
(In general: In broth dilution the organism is exposed to a series of concentrations in liquid medium.)

The subject of assay [5] is Escherichia coli. The assay can be described thus: Antibacterial activity against Escherichia coli D22 incubated assessed as prevention of visible growth for 20 hrs by two-fold serial microbroth dilution method. It counts as functional. A digest of the protocol:
as §2

Regarding `O=C(CO[C@H](Cn1cc(-c2ccccc2)nn1)c1ccc(C#Cc2ccccc2)cc1)NO`, the pIC50 (as a rule, the negative decadic logarithm of the IC50, by convention in mol/L) in assay [1] was 4.98. The “inhibition zone (IZ)” value with Escherichia coli [2] is reported as less than 6 mm; with Escherichia coli [3], 12.3 mm. Further, the MIC (as a rule, the lowest concentration that inhibits growth of the organism) in the assay with Escherichia coli [4] was more than 64 µg/mL; in the assay on Escherichia coli [5] it was 0.25 µg/mL (≈ 0.57 µM).

Consider `O=C(CO[C@H](Cn1nncc1CO)c1ccc(C#Cc2ccccc2)cc1)NO`, for which, in assay [1], the pIC50 was 4.63. Also, the “inhibition zone (IZ)” value with Escherichia coli [2] was found to be 10.3 mm; in the assay with Escherichia coli [3], 29.5 mm. For the same compound, the MIC in the assay on Escherichia coli [4] was more than 64 µg/mL; in the assay on Escherichia coli [5], 1 µg/mL (≈ 2.55 µM).

Turning to `O=C(CO[C@H](Cn1ccnn1)c1ccc(C#Cc2ccccc2)cc1)NO`, the pIC50 in assay [1] was 4.44. Also, the figures for the “inhibition zone (IZ)” value in the assay with Escherichia coli [2] and in the assay with Escherichia coli [3] were less than 6 mm and 21 mm, respectively. Also, the minimum inhibitory concentration (MIC) with Escherichia coli [4] was more than 64 µg/mL; with Escherichia coli [5], 1 µg/mL (≈ 2.76 µM).

Regarding `C[C@@H](O)[C@H](NC(=O)c1ccc(C#Cc2ccc(CN3CCOCC3)cc2)cc1)C(=O)NO`, the pIC50 in assay [1] is 7.12. Moreover, the entries for the “inhibition zone (IZ)” value with Escherichia coli [2] and in the assay with Escherichia coli [3] were 31.7 mm and 37.5 mm, respectively. In addition, the MIC in the assay with Escherichia coli [4] amounted to 0.25 µg/mL (≈ 0.571 µM); in the assay on Escherichia coli [5], 0.031 µg/mL (≈ 0.0709 µM).

Consider `O=C(CO[C@H](Cn1nncc1-c1ccccc1)c1ccc(C#Cc2ccccc2)cc1)NO`, for which the pIC50 in assay [1] was less than 4.70. Further, the “inhibition zone (IZ)” value with Escherichia coli [2] is given as less than 6 mm; with Escherichia coli [3] it was 10.7 mm. Further, the values for the MIC with Escherichia coli [4] and in the assay with Escherichia coli [5] were more than 64 µg/mL and 8 µg/mL (≈ 18.2 µM), respectively.

`O=C(CO[C@@H](Cn1ccnn1)c1ccc(C#Cc2ccccc2)cc1)NO`: the pIC50 in assay [1] is less than 3.70. The “inhibition zone (IZ)” value in the assay on Escherichia coli [2] is less than 6 mm; in the assay on Escherichia coli [3], 11 mm. The MIC in the assay on Escherichia coli [4] was more than 64 µg/mL; with Escherichia coli [5], not below 32 µg/mL.

Consider `O=C(CO[C@@H](Cn1cc(-c2ccccc2)nn1)c1ccc(C#Cc2ccccc2)cc1)NO`, for which the negative-log IC50 (pIC50) in assay [1] was less than 3.70. Besides, the “inhibition zone (IZ)” value with Escherichia coli [2] was less than 6 mm; in the assay with Escherichia coli [3], 8.7 mm. Besides, the minimum inhibitory concentration (MIC) was more than 64 µg/mL in the assay on Escherichia coli [4] and 32 µg/mL (≈ 73 µM) in the assay with Escherichia coli [5].

For `O=C(CO[C@H](Cn1cc(CO)nn1)c1ccc(C#Cc2ccccc2)cc1)NO`, in assay [1], the pIC50 is 5.07. Also, the “inhibition zone (IZ)” value in the assay on Escherichia coli [2] is less than 6 mm; with Escherichia coli [3], 20.7 mm. For the same compound, the MIC in the assay on Escherichia coli [4] is more than 64 µg/mL; with Escherichia coli [5] it was 4 µg/mL (≈ 10.2 µM).

Regarding `O=C(CO[C@H](Cn1ccnn1)c1ccc(OCc2ccccc2)cc1)NO`, the pIC50 in assay [1] is less than 3.70. The “inhibition zone (IZ)” value in the assay with Escherichia coli [2] is listed as less than 6 mm; in the assay on Escherichia coli [3], 15 mm. The minimal inhibitory concentration (MIC) in the assay on Escherichia coli [4] and in the assay with Escherichia coli [5] was more than 64 µg/mL in each case.

Take `O=C(CO[C@@H](CO)c1ccc(C#Cc2ccccc2)cc1)NO`: the pIC50 in assay [1] is less than 3.70. For the same compound, the “inhibition zone (IZ)” value with Escherichia coli [2] is recorded as less than 6 mm; with Escherichia coli [3], 13 mm. Moreover, the MIC with Escherichia coli [4] was more than 64 µg/mL; in the assay on Escherichia coli [5], 32 µg/mL (≈ 103 µM).

As for `O=C(CO[C@H](CO)c1ccc(C#Cc2ccccc2)cc1)NO`, the pIC50 in assay [1] was 4.06. In addition, the entries for the “inhibition zone (IZ)” value in the assay on Escherichia coli [2] and in the assay with Escherichia coli [3] were 9.5 mm and 20.5 mm, respectively. Moreover, the results for the MIC in the assay with Escherichia coli [4] and with Escherichia coli [5] were 64 µg/mL (≈ 206 µM) and 1 µg/mL (≈ 3.21 µM), respectively.

For the compound `O=C(CO[C@H](Cn1cc(-c2ccccc2)nn1)c1ccc(OCc2ccccc2)cc1)NO`, in assay [1], the pIC50 is less than 3.70. For the same compound, the “inhibition zone (IZ)” value in the assay on Escherichia coli [2] is on record as less than 6 mm; in the assay on Escherichia coli [3] it was 10 mm. Moreover, the MIC in the assay on Escherichia coli [4] is more than 64 µg/mL; with Escherichia coli [5], 32 µg/mL (≈ 72 µM).
